This note sets out measurements from ChEMBL document CHEMBL1141667, “Synthesis and antimicrobial activities of 7-O-modified genistein derivatives” (2008).

Common to all, as to type: functional
One experiment concerns Aspergillus niger. Nature of the experiment: Antifungal activity against Aspergillus niger after 48 hrs by MTT assay. The gist of the method: (§1)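 Antifungal MIC by microdilution in RPMI-1640 medium. Compounds came from a 50 mg/mL DMSO stock and were serially diluted. Inoculum was about 10⁵ cfu/mL, with triplicate wells per concentration, incubated at 37 °C for 48 h. MIC was judged visually, followed by PBS containing 2 mg/mL MTT for 4–5 h at room temperature for the colorimetric read. A compound-free control tested MTT interference.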

Another experiment relates to Staphylococcus aureus. Nature of the experiment: Antibacterial activity against Staphylococcus aureus after 24 hrs by MTT assay. A digest of the protocol: (§2)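 Broth microdilution MIC in MH medium. Compounds from a 50 mg/mL DMSO stock were serially diluted in medium. Inoculum was about 10⁵ cfu/mL, each concentration in triplicate, incubated at 37 °C for 24 h. MIC was read visually, then confirmed by adding PBS with 2 mg/mL MTT and incubating 4–5 h at room temperature. A compound-free medium control checked for any MTT effect on growth.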

A further experiment deals with Pseudomonas fluorescens. In words: Antibacterial activity against Pseudomonas fluorescens after 24 hrs by MTT assay. The gist of the method:
as §2

The subject of a further experiment is Escherichia coli. In words: Antibacterial activity against Escherichia coli after 24 hrs by MTT assay. A digest of the protocol:
as §2

For a further experiment, the system named is Bacillus subtilis. In words: Antibacterial activity against Bacillus subtilis after 24 hrs by MTT assay. The gist of the method:
as §2

The subject of the next experiment is Candida albicans. In words: Antifungal activity against Candida albicans after 48 hrs by MTT assay. A digest of the protocol:
as §1

A further experiment deals with Trichophyton rubrum. Nature of the experiment: Antifungal activity against Trichophyton rubrum after 48 hrs by MTT assay. The gist of the method: as §1

≈ marks a conversion by molar mass, not a printed value.

Consider `O=c1c(-c2ccc(O)cc2)coc2cc(OCCCn3ccnc3)cc(O)c12`, for which the MIC against Aspergillus niger, against Staphylococcus aureus, with Pseudomonas fluorescens, against Escherichia coli, with Bacillus subtilis and with Candida albicans was greater than 50 µg/mL throughout. Moreover, the minimum inhibitory concentration (MIC) with Trichophyton rubrum is greater than 50 µg/mL.

`O=c1c(-c2ccc(O)cc2)coc2cc(OCCN3CCCCC3)cc(O)c12`: the MIC against Aspergillus niger, against Staphylococcus aureus, against Pseudomonas fluorescens, in the experiment with Escherichia coli, in the experiment on Bacillus subtilis and in the experiment with Candida albicans was greater than 50 µg/mL throughout. The compound further showed an MIC in the experiment with Trichophyton rubrum greater than 50 µg/mL.

As to `O=c1c(-c2ccc(O)cc2)coc2cc(OCCCCBr)cc(O)c12`, the minimum inhibitory concentration (MIC) in the experiment with Aspergillus niger, against Staphylococcus aureus, in the experiment with Pseudomonas fluorescens, against Escherichia coli, with Bacillus subtilis and with Candida albicans was greater than 50 µg/mL in each case. In addition, the MIC against Trichophyton rubrum is greater than 50 µg/mL.

For the compound `CCCCN(CCCC)CCOc1cc(O)c2c(=O)c(-c3ccc(O)cc3)coc2c1`, the MIC in the experiment with Aspergillus niger is 41.6 µg/mL (≈ 97.8 µM); against Staphylococcus aureus, 32.8 µg/mL (≈ 77.1 µM); in the experiment with Pseudomonas fluorescens it was 37 µg/mL (≈ 87 µM); in the experiment with Escherichia coli it was greater than 50 µg/mL; with Bacillus subtilis it was 30 µg/mL (≈ 70.5 µM); with Candida albicans, greater than 50 µg/mL. In the experiment on Trichophyton rubrum, this compound showed an MIC greater than 50 µg/mL.

For the compound `CN1CCN(CCCOc2cc(O)c3c(=O)c(-c4ccc(O)cc4)coc3c2)CC1`, the MIC in the experiment on Aspergillus niger was greater than 50 µg/mL; in the experiment on Staphylococcus aureus it was greater than 50 µg/mL; in the experiment with Pseudomonas fluorescens, greater than 50 µg/mL; with Escherichia coli it was greater than 50 µg/mL; against Bacillus subtilis, 43 µg/mL (≈ 105 µM); in the experiment on Candida albicans it was greater than 50 µg/mL. For the same compound, in the experiment on Trichophyton rubrum, the MIC was greater than 50 µg/mL.

As to `O=c1c(-c2ccc(O)cc2)coc2cc(OCCCCN3CCCCC3)cc(O)c12`, the MIC in the experiment with Aspergillus niger, in the experiment with Staphylococcus aureus, with Pseudomonas fluorescens, against Escherichia coli, with Bacillus subtilis and in the experiment on Candida albicans was greater than 50 µg/mL each time. For the same compound, in the experiment with Trichophyton rubrum, the minimal inhibitory concentration (MIC) is greater than 50 µg/mL.

In the case of `CCCN(CCC)CCOc1cc(O)c2c(=O)c(-c3ccc(O)cc3)coc2c1`, the minimum inhibitory concentration (MIC) against Aspergillus niger is greater than 50 µg/mL; in the experiment with Staphylococcus aureus, 41.2 µg/mL (≈ 104 µM); in the experiment on Pseudomonas fluorescens, 47.5 µg/mL (≈ 120 µM); in the experiment with Escherichia coli it was greater than 50 µg/mL; in the experiment with Bacillus subtilis it was greater than 50 µg/mL; in the experiment on Candida albicans, greater than 50 µg/mL. In addition, the MIC in the experiment on Trichophyton rubrum was greater than 50 µg/mL.

Consider `O=c1c(-c2ccc(O)cc2)coc2cc(OCCCNCc3ccco3)cc(O)c12`, for which the minimum inhibitory concentration (MIC) is 45.5 µg/mL (≈ 112 µM) in the experiment on Aspergillus niger; 3.4 µg/mL (≈ 8.35 µM) in the experiment with Staphylococcus aureus; 10.5 µg/mL (≈ 25.8 µM) against Pseudomonas fluorescens; greater than 50 µg/mL against Escherichia coli; 12.5 µg/mL (≈ 30.7 µM) in the experiment on Bacillus subtilis; greater than 50 µg/mL in the experiment on Candida albicans. Moreover, in the experiment on Trichophyton rubrum, the MIC is greater than 50 µg/mL.
